Measured values from ChEMBL document CHEMBL3621139, “NO-Donor Dihydroartemisinin Derivatives as Multitarget Agents for the Treatment of Cerebral Malaria” (J Med Chem, 2015).
pEC50, pIC50: −log10 of the molar value. Calls of active or inactive are those of the source.

Key:
Plasmodium berghei [1] = assay: Antiplasmodial activity against Plasmodium berghei ANKA early trophozoite stage by parasite LDH assay; format: functional, organism-based
Aorta [2] = assay: Vasodilatory activity in Wistar rat endothelium-denuded thoracic aorta assessed as reduction in phenylephrine-induced contraction; format: functional, tissue-based
Method in brief: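 Endothelium-denuded aortic strips equilibrated 120 min, contracted with L-phenylephrine (1 μM), then given cumulative concentrations of vasodilator. EC50 is the mean ± SEM of at least three experiments.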

Aorta [3] = assay: Vasodilatory activity in Wistar rat endothelium-denuded thoracic aorta assessed as reduction in phenylephrine-induced contraction in presence 1 uM sGC inhibitor ODQ; format: functional, tissue-based
Method in brief: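 Denuded aortic strips equilibrated 120 min, with ODQ 1 μM added to the bath 5 min before L-phenylephrine (1 μM) contraction. Cumulative vasodilator concentrations then added. EC50 is the mean ± SEM of at least three experiments, in a separate series.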

Plasmodium berghei [4] = assay: Antiplasmodial activity against Plasmodium berghei ANKA infected in C57BL/6 mouse assessed as reduction in paresitemia at 1.4 umol, ip qd for 5 days measured after 24 hrs by giemsa staining based microscpic analysis; format: functional
Method in brief: (§1)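 C57BL/6 mice infected with P. berghei ANKA and treated from day 5 of infection at 5–15% parasitemia, before neurological signs. Dosing 1.4 μmol ip once daily for 5 days; parasitemia checked every 24 h. Value given as % of pre-treatment parasitemia (set as 100%), read 24 h after the first dose or 24 h after the fifth.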

Plasmodium berghei [5] = assay: Antiplasmodial activity against Plasmodium berghei ANKA infected in C57BL/6 mouse assessed as reduction in paresitemia at 1.4 umol, ip qd for 5 days measured after 5 days by giemsa staining based microscpic analysis; format: functional, organism-based; method in brief: as §1
Plasmodium berghei [6] = assay: Antimalarial activity against Plasmodium berghei ANKA infected in C57BL/6 mouse experimental cerebral model assessed as mouse survival rate at 25 mg/kg, ip qd for 5 days; format: functional
Method in brief: (§2)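 P. berghei ANKA-infected mice left to develop clinical cerebral signs, then treated once hypothermic (rectal temperature 30–36 °C); parasitemia checked but not a treatment criterion. Read-out is survival, compared by log-rank test; 24 h survival also recorded. […] only the subgroup treated above 32 °C body temperature.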

Plasmodium berghei [7] = assay: Antimalarial activity against Plasmodium berghei ANKA infected in C57BL/6 mouse experimental cerebral model with body temperature >32 deg C assessed as mouse survival rate at 25 mg/kg, ip qd for 5 days; format: functional; method in brief: as §2
Plasmodium berghei [8] = assay: Antimalarial activity against Plasmodium berghei ANKA infected in C57BL/6 mouse experimental cerebral model assessed as mouse survival rate at 25 mg/kg, ip qd for 5 days measured after 24 hrs; format: functional; method in brief: as §2
Plasmodium berghei [9] = assay: Antimalarial activity against Plasmodium berghei ANKA infected in C57BL/6 mouse experimental cerebral model assessed as mouse survival rate at 57 mg/kg, ip qd for 5 days; format: functional; method in brief: as §2
Plasmodium berghei [10] = assay: Antimalarial activity against Plasmodium berghei ANKA infected in C57BL/6 mouse experimental cerebral model with body temperature >32 deg C assessed as mouse survival rate at 57 mg/kg, ip qd for 5 days; format: functional; method in brief: as §2
Plasmodium berghei [11] = assay: Antimalarial activity against Plasmodium berghei ANKA infected in C57BL/6 mouse experimental cerebral model assessed as mouse survival rate at 57 mg/kg, ip qd for 5 days measured after 24 hrs; format: functional; method in brief: as §2

Row | SMILES | pIC50 (Plasmodium berghei [1]) | pEC50 (Aorta [2]) | pEC50 (Aorta [3]) | inhibition (INH) (Plasmodium berghei [4]) | Activity (Plasmodium berghei [5]) | Activity (Plasmodium berghei [6]) | Activity (Plasmodium berghei [7]) | Activity (Plasmodium berghei [8]) | Activity (Aorta [2]) | Activity (Plasmodium berghei [9]) | Activity (Plasmodium berghei [10]) | Activity (Plasmodium berghei [11])
1 | C[C@H]1[C@H](OC(=O)CCC(=O)O)O[C@@H]2O[C@@]3(C)CC[C@H]4[C@H](C)CC[C@@H]1[C@@]24OO3 [SODIUM ARESUNATE] | 7.80 |  |  |  |  |  |  |  |  |  |  | 
2 | C[C@H]1[C@@H](OCCN(C)Cc2no[n+]([O-])c2C#N)O[C@@H]2O[C@@]3(C)CC[C@H]4[C@H](C)CC[C@@H]1[C@@]24OO3 | 7.74 | 7.64 | 6.60 | 85% | Active |  |  |  |  |  |  | 
3 | C[C@H]1[C@@H](OC(=O)CCC(=O)OCO/N=[N+](\[O-])N2CCCC2)O[C@@H]2O[C@@]3(C)CC[C@H]4[C@H](C)CC[C@@H]1[C@@]24OO3 | 7.82 | 8.44 | 6.85 | 95% | Active |  |  |  |  |  |  | 
4 | CO[C@H]1O[C@@H]2O[C@@]3(C)CC[C@H]4[C@H](C)CC[C@@H]([C@H]1C)[C@@]24OO3 [ARTEMETHER] | 8.52 |  |  |  |  | 27.5% | 33.3% | 48% |  |  |  | 
5 | C[C@H]1[C@@H](OCCN(C)Cc2no[n+]([O-])c2C(N)=O)O[C@@H]2O[C@@]3(C)CC[C@H]4[C@H](C)CC[C@@H]1[C@@]24OO3 | 7.80 | 5.85 | 4.92 | 95% | Active |  |  |  | Dose-dependent effect | 51.6% | 63.6% | 77%
6 | C[C@H]1[C@@H](OCCN(C)Cc2no[n+]([O-])c2S(=O)(=O)c2ccccc2)O[C@@H]2O[C@@]3(C)CC[C@H]4[C@H](C)CC[C@@H]1[C@@]24OO3 | 7.85 | 6.39 | 4.52 | 95% | Active |  |  |  |  |  |  | 
